Laboratory results: ChEMBL document CHEMBL4145448, “Broad activity of diphenyleneiodonium analogues against Mycobacterium tuberculosis, malaria parasites and bacterial pathogens” (Eur J Med Chem, 2018)

Legend:
[1] = Selectivity index, ratio of CC50 for human HepG2 cells in presence of 1% FBS to MIC for Acinetobacter baumannii ATCC 19606 col10; format: toxicity; conditions: read-out: Selectivity Index
[2] = Selectivity index, ratio of CC50 for human HepG2 cells in presence of 1% FBS to MIC for methicillin-resistant Staphylococcus aureus ATCC 43300; format: toxicity; conditions: read-out: Selectivity Index
How it was run: (§1)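 Selectivity index is CC50 (1% FBS) divided by MIC. […] They then got compound at 300 to 0.14 µM (3-fold steps) for 24 h at 37 °C, 5% CO2. Resazurin (10 µM, 2 h) was read at ex/em 560/590 in duplicate wells. For MIC, CLSI broth microdilution was run in CaMHB with ~10^6 cfu/mL inoculum and 0–128 µM compound.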

[3] = test system: Acinetobacter baumannii; experiment: Antibacterial activity against Acinetobacter baumannii ATCC 17978 after 18 hrs by broth microdilution method; format: functional; conditions: ATCC 17978, 18 h
How it was run: (§2)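 Broth microdilution per CLSI in cation-adjusted Mueller-Hinton broth. 100 µL inoculum (~10^6 cfu/mL in CaMHB) mixed with 100 µL CaMHB containing compound, 0 to 128 µM. Incubated 18 h at 37 °C. MIC taken as the lowest concentration with no visible growth. Polymyxin B served as positive control. Isolates were stored at -80 °C in tryptone soy broth with 20% glycerol.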

[4] = test system: Pseudomonas aeruginosa; experiment: Antibacterial activity against Pseudomonas aeruginosa isolate M146201 after 18 hrs by broth microdilution method; format: functional; conditions: isolate M146201, 18 h; how it was run: as §2
[5] = test system: Pseudomonas aeruginosa; experiment: Antibacterial activity against Pseudomonas aeruginosa isolate 19147nm after 18 hrs by broth microdilution method; format: functional; how it was run: as §2
[6] = Selectivity index, ratio of CC50 for human HepG2 cells in presence of 1% FBS to MIC for Acinetobacter baumannii isolate 07AC-336; format: toxicity; conditions: read-out: Selectivity Index
[7] = test system: Acinetobacter baumannii; experiment: Antibacterial activity against Acinetobacter baumannii ATCC 19606 after 18 hrs by broth microdilution method; format: functional; conditions: ATCC 19606 = CIP 70.34 = JCM 6841, 18 h; how it was run: as §2
[8] = test system: Staphylococcus aureus; experiment: Antibacterial activity against vancomycin-intermediate Staphylococcus aureus ATCC 700698 after 18 hrs by broth microdilution method; format: functional; conditions: ATCC 700698, 18 h; how it was run: as §2
[9] = test system: Enterococcus faecium; experiment: Antibacterial activity against vancomycin-resistant Enterococcus faecium ATCC 700221 after 18 hrs by broth microdilution method; format: functional; conditions: ATCC 700221, 18 h; how it was run: as §2
[10] = test system: Klebsiella pneumoniae; experiment: Antibacterial activity against Klebsiella pneumoniae ATCC 13883 after 18 hrs by broth microdilution method; format: functional; conditions: ATCC 13883, 18 h; how it was run: as §2
[11] = Selectivity index, ratio of CC50 for human HepG2 cells in presence of 1% FBS to MIC for Pseudomonas aeruginosa isolate 912; format: toxicity; conditions: read-out: Selectivity Index; how it was run: as §1
[12] = Selectivity index, ratio of CC50 for human HepG2 cells in presence of 1% FBS to MIC for Pseudomonas aeruginosa ATCC 27853; format: toxicity; conditions: read-out: Selectivity Index; how it was run: as §1
[13] = Selectivity index, ratio of CC50 for human HepG2 cells in presence of 1% FBS to MIC for Escherichia coli N2381; format: toxicity; conditions: read-out: Selectivity Index
[14] = Selectivity index, ratio of CC50 for human HepG2 cells in presence of 1% FBS to MIC for Acinetobacter baumannii ATCC 17978; format: toxicity; conditions: read-out: Selectivity Index
[15] = Selectivity index, ratio of CC50 for human HepG2 cells in presence of 1% FBS to MIC for Pseudomonas aeruginosa isolate 19147nm; format: toxicity; conditions: read-out: Selectivity Index; how it was run: as §1
[16] = test system: Staphylococcus aureus; experiment: Antibacterial activity against methicillin-resistant Staphylococcus aureus ATCC 43300 after 18 hrs by broth microdilution method; format: functional; conditions: ATCC 43300, 18 h; how it was run: as §2
[17] = test system: Escherichia coli; experiment: Antibacterial activity against Escherichia coli N2381 after 18 hrs by broth microdilution method; format: functional; conditions: N2381, 18 h; how it was run: as §2
[18] = Selectivity index, ratio of CC50 for human HepG2 cells in presence of 1% FBS to MIC for Klebsiella pneumoniae isolate M320445; format: toxicity; conditions: read-out: Selectivity Index
[19] = test system: Acinetobacter baumannii; experiment: Antibacterial activity against Acinetobacter baumannii ATCC 17978 col10 after 18 hrs by broth microdilution method; format: functional; conditions: ATCC 17978 col10, 18 h; how it was run: as §2
[20] = test system: Plasmodium falciparum; experiment: Growth inhibition of CQ-sensitive GFP-fused Plasmodium falciparum D10 after 90 hrs by ethidium bromide staining based flow cytometry; format: functional, organism-based; conditions: D10, 90 h
How it was run: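 Parasites cultured in human O+ erythrocytes in RPMI-HEPES pH 7.4 with hypoxanthine, NaHCO3, gentamicin and 0.5% Albumax II under 1% O2/4% CO2 at 37 °C. Synchronised to rings with heparin plus sorbitol. Set up at 1% parasitaemia and 1% haematocrit with 10x compound added. Cultured 90 h to next-cycle trophozoites. Stained with 10 µg/mL ethidium bromide for 1 h, washed, parasitaemia counted by flow cytometry with GFP gating.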

SMILES	selectivity ratio [1]	selectivity ratio [2]	MIC [3]	MIC [4]	MIC [5]	selectivity ratio [6]	MIC [7]	MIC [8]	MIC [9]	MIC [10]	selectivity ratio [11]	selectivity ratio [12]	selectivity ratio [13]	selectivity ratio [14]	selectivity ratio [15]	MIC [16]	MIC [17]	selectivity ratio [18]	MIC [19]	IC50 [20]
COc1ccc2c(c1)[I+]c1ccccc1-2	3.1	1.6	18 µM	70 µM	8.7 µM	> 0.11	18 µM	8.7 µM	4.4 µM	> 70 µM	> 0.11	> 0.11	0.21	0.39	0.81	4.4 µM	35 µM	0.11	2.2 µM	
Cc1ccc2c(c1)-c1ccccc1[I+]2	4.2	4.2	9 µM	36 µM	9 µM	2.2	18 µM	18 µM	4.5 µM	72 µM	4.2	> 0.52	0.52	4.2	4.2	9 µM	72 µM	0.52	1.1 µM	80 nM
c1ccc2c(c1)[I+]c1c-2ccc2ccccc12	0.69	0.34	1.1 µM	8.4 µM	2.1 µM	0.09	4.2 µM	4.2 µM	1.1 µM	8.4 µM	0.34	0.09	0.09	0.69	0.34	2.1 µM	8.4 µM	0.04	0.52 µM	120 nM
Fc1ccc2c(c1)-c1ccccc1[I+]2	5.3	2.7	2.2 µM	4.5 µM	1.1 µM	1.3	4.5 µM	18 µM	4.5 µM	18 µM	5.3	0.67	0.67	5.3	11	4.5 µM	18 µM	0.67	0.56 µM	100 nM
Cc1cccc2c1-c1ccccc1[I+]2	1.2	0.07	1.1 µM	2.3 µM	0.57 µM	1.2	2.3 µM	36 µM	2.3 µM	18 µM	2.3	0.14	0.14	2.3	4.6	36 µM	18 µM	0.07	0.57 µM	70 nM
Fc1ccc2c(c1)[I+]c1ccccc1-2	2.6	2.6	1.1 µM	2.2 µM	0.56 µM	0.66	4.5 µM	8.9 µM	2.2 µM	36 µM	5.3	0.66	0.08	5.3	11	2.2 µM	18 µM	0.16	0.56 µM	60 nM
COc1ccc2c(c1)-c1ccccc1[I+]2	2.3	1.5	18 µM	70 µM	18 µM	0.29	35 µM	35 µM	4.4 µM	70 µM	2.3	> 0.29	> 0.29	1.2	1.2	18 µM	> 70 µM	0.29	4.4 µM	100 nM
N#Cc1ccc2c(c1)[I+]c1ccccc1-2	1.5	0.75	4.4 µM	18 µM	2.2 µM	> 0.05	18 µM	8.8 µM	2.2 µM	18 µM	0.75	0.09	0.05	0.75	1.5	4.4 µM	71 µM	0.09	2.2 µM	50 nM
COc1cccc2c1-c1ccccc1[I+]2	2.2	1.1	35 µM	> 70 µM	70 µM	0.55	35 µM	35 µM	8.7 µM	> 70 µM	0.55	> 0.55	0.55	1.1	0.55	35 µM	70 µM	0.55	35 µM	170 nM
Clc1ccc2c(c1)[I+]c1ccccc1-2	1	0.51	0.54 µM	2.2 µM	0.54 µM	0.51	2.2 µM	2.2 µM	1.1 µM	8.7 µM	1	0.13	0.13	2	2	2.2 µM	8.7 µM	0.13	< 0.27 µM	70 nM
Clc1ccc2c(c1)-c1ccccc1[I+]2	7.5	7.5	2.2 µM	4.3 µM	4.3 µM	1.9	4.3 µM	4.3 µM	8.7 µM	8.7 µM	3.7	1.9	0.93	7.5	3.7	2.2 µM	17 µM	0.47	0.5 µM	80 nM
